Source: ChEMBL document CHEMBL4689842, “EUbOPEN Chemogenomics Library wave 1” (2021)

Assays:
Fibroblast = test: Incucyte cell viability with human fibroblast; type: toxicity, cell-based; conditions: 10 µM, compound concentration 10 uM; note: filed as whole numbers so only -1 and 0 and 1 occur
HEK-293T = test: Multiplex assay against HEK293T; type: toxicity, cell-based; conditions: human;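 for Population Tubulin-Different-Phenotype (%): share of the cells with healthy nuclei that show this phenotype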
Procedure, shortened: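 Compound was added to live cells that had been stained at seeding with Hoechst33342, BioTracker Green Microtubule Cytoskeleton Dye, MitoTracker Red and Annexin V Alexa Fluor 680, and imaging followed on a CQ1 microscope at 37°C and 5% CO2. CellPathfinder machine-learning gating divided cells into Hoechst high-intensity objects or normal cells, normal cells into healthy, pyknosed or fragmented nuclei, and pyknosed cells into mitotic or apoptotic. Tubulin, mitochondrial-mass and membrane-permeability phenotypes are per cents of healthy-nucleus cells.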

[1] = 12 h, 1 µM, compound concentration 1 uM, replicate 1
[2] = 12 h, 1 µM, compound concentration 1 uM, replicate 2
[3] = 12 h, 10 µM, compound concentration 10 uM, replicate 1
[4] = 12 h, 10 µM, compound concentration 10 uM, replicate 2
[5] = 24 h, 1 µM, compound concentration 1 uM, replicate 1
[6] = 24 h, 1 µM, compound concentration 1 uM, replicate 2
[7] = 24 h, 10 µM, compound concentration 10 uM, replicate 1
[8] = 24 h, 10 µM, compound concentration 10 uM, replicate 2
[9] = 48 h, 1 µM, compound concentration 1 uM, replicate 1
[10] = 48 h, 1 µM, compound concentration 1 uM, replicate 2
[11] = 48 h, 10 µM, compound concentration 10 uM, replicate 1
[12] = 48 h, 10 µM, compound concentration 10 uM, replicate 2

Compound: N#CCNC(=O)c1ccc(-c2ccnc(Nc3ccc(N4CCOCC4)cc3)n2)cc1 [MOMELOTINIB]
- Growth Rate (Fibroblast; 0 h, replicate number 2, timepoint 0 hours): 0
- Growth Rate (Fibroblast; 24 h, replicate number 1, timepoint 24 hours): 1
- Population Apoptotic (%) (HEK-293T; [1]): 35%
- Population Fragmented Nuclei (%) (HEK-293T; [1]): 8%
- Population Healthy Nuclei (%) (HEK-293T; [1]): 53%
- Population Hoechst High Intensity Objects (%) (HEK-293T; [1]): 12%
- Population Membrane Permeable-Phenotype (%) (HEK-293T; [1]): 0%
- Population Mitochondria Different-Phenotype (%) (HEK-293T; [1]): 61%
- Population Mitotic Cells (%) (HEK-293T; [1]): 64%
- Population Normal (%) (HEK-293T; [1]): 87%
- Population Pyknosed Nuclei (%) (HEK-293T; [1]): 38%
- Population Tubulin-Different-Phenotype (%) (HEK-293T; [1]): 33%
- Total Cell Count (HEK-293T; [1]): 303
- Population Apoptotic (%) (HEK-293T; [2]): 8%
- Population Fragmented Nuclei (%) (HEK-293T; [2]): 9%
- Population Healthy Nuclei (%) (HEK-293T; [2]): 52%
- Population Hoechst High Intensity Objects (%) (HEK-293T; [2]): 2%
- Population Membrane Permeable-Phenotype (%) (HEK-293T; [2]): 10%
- Population Mitochondria Different-Phenotype (%) (HEK-293T; [2]): 9%
- Population Mitotic Cells (%) (HEK-293T; [2]): 91%
- Population Normal (%) (HEK-293T; [2]): 97%
- Population Tubulin-Different-Phenotype (%) (HEK-293T; [2]): 21%
- Total Cell Count (HEK-293T; [2]): 198
- Population Apoptotic (%) (HEK-293T; [3]): 32%
- Population Fragmented Nuclei (%) (HEK-293T; [3]): 6%
- Population Healthy Nuclei (%) (HEK-293T; [3]): 54%
- Population Hoechst High Intensity Objects (%) (HEK-293T; [3]): 6%
- Population Membrane Permeable-Phenotype (%) (HEK-293T; [3]): 4%
- Population Mitochondria Different-Phenotype (%) (HEK-293T; [3]): 70%
- Population Mitotic Cells (%) (HEK-293T; [3]): 67%
- Population Normal (%) (HEK-293T; [3]): 93%
- Population Pyknosed Nuclei (%) (HEK-293T; [3]): 38%
- Population Tubulin-Different-Phenotype (%) (HEK-293T; [3]): 62%
- Total Cell Count (HEK-293T; [3]): 432
- Population Apoptotic (%) (HEK-293T; [4]): 10%
- Population Fragmented Nuclei (%) (HEK-293T; [4]): 9%
- Population Healthy Nuclei (%) (HEK-293T; [4]): 29%
- Population Hoechst High Intensity Objects (%) (HEK-293T; [4]): 5%
- Population Membrane Permeable-Phenotype (%) (HEK-293T; [4]): 11%
- Population Mitochondria Different-Phenotype (%) (HEK-293T; [4]): 21%
- Population Mitotic Cells (%) (HEK-293T; [4]): 89%
- Population Normal (%) (HEK-293T; [4]): 94%
- Population Pyknosed Nuclei (%) (HEK-293T; [4]): 60%
- Population Tubulin-Different-Phenotype (%) (HEK-293T; [4]): 42%
- Total Cell Count (HEK-293T; [4]): 251
- Population Apoptotic (%) (HEK-293T; [5]): 38%
- Population Fragmented Nuclei (%) (HEK-293T; [5]): 9%
- Population Healthy Nuclei (%) (HEK-293T; [5]): 58%
- Population Hoechst High Intensity Objects (%) (HEK-293T; [5]): 9%
- Population Membrane Permeable-Phenotype (%) (HEK-293T; [5]): 1%
- Population Mitochondria Different-Phenotype (%) (HEK-293T; [5]): 44%
- Population Mitotic Cells (%) (HEK-293T; [5]): 62%
- Population Normal (%) (HEK-293T; [5]): 90%
- Population Pyknosed Nuclei (%) (HEK-293T; [5]): 31%
- Population Tubulin-Different-Phenotype (%) (HEK-293T; [5]): 34%
- Total Cell Count (HEK-293T; [5]): 349
- Population Apoptotic (%) (HEK-293T; [6]): 10%
- Population Fragmented Nuclei (%) (HEK-293T; [6]): 10%
- Population Healthy Nuclei (%) (HEK-293T; [6]): 63%
- Population Hoechst High Intensity Objects (%) (HEK-293T; [6]): 1%
- Population Membrane Permeable-Phenotype (%) (HEK-293T; [6]): 14%
- Population Mitochondria Different-Phenotype (%) (HEK-293T; [6]): 9%
- Population Mitotic Cells (%) (HEK-293T; [6]): 89%
- Population Normal (%) (HEK-293T; [6]): 98%
- Population Pyknosed Nuclei (%) (HEK-293T; [6]): 26%
- Population Tubulin-Different-Phenotype (%) (HEK-293T; [6]): 18%
- Total Cell Count (HEK-293T; [6]): 260
- Population Apoptotic (%) (HEK-293T; [7]): 31%
- Population Fragmented Nuclei (%) (HEK-293T; [7]): 5%
- Population Healthy Nuclei (%) (HEK-293T; [7]): 58%
- Population Hoechst High Intensity Objects (%) (HEK-293T; [7]): 6%
- Population Membrane Permeable-Phenotype (%) (HEK-293T; [7]): 3%
- Population Mitochondria Different-Phenotype (%) (HEK-293T; [7]): 71%
- Population Mitotic Cells (%) (HEK-293T; [7]): 68%
- Population Normal (%) (HEK-293T; [7]): 93%
- Population Pyknosed Nuclei (%) (HEK-293T; [7]): 36%
- Population Tubulin-Different-Phenotype (%) (HEK-293T; [7]): 88%
- Total Cell Count (HEK-293T; [7]): 423
- Population Apoptotic (%) (HEK-293T; [8]): 17%
- Population Fragmented Nuclei (%) (HEK-293T; [8]): 9%
- Population Healthy Nuclei (%) (HEK-293T; [8]): 41%
- Population Hoechst High Intensity Objects (%) (HEK-293T; [8]): 4%
- Population Membrane Permeable-Phenotype (%) (HEK-293T; [8]): 15%
- Population Mitochondria Different-Phenotype (%) (HEK-293T; [8]): 25%
- Population Mitotic Cells (%) (HEK-293T; [8]): 82%
- Population Normal (%) (HEK-293T; [8]): 95%
- Population Pyknosed Nuclei (%) (HEK-293T; [8]): 49%
- Population Tubulin-Different-Phenotype (%) (HEK-293T; [8]): 78%
- Total Cell Count (HEK-293T; [8]): 239
- Population Apoptotic (%) (HEK-293T; [9]): 43%
- Population Fragmented Nuclei (%) (HEK-293T; [9]): 19%
- Population Healthy Nuclei (%) (HEK-293T; [9]): 67%
- Population Hoechst High Intensity Objects (%) (HEK-293T; [9]): 4%
- Population Membrane Permeable-Phenotype (%) (HEK-293T; [9]): 3%
- Population Mitochondria Different-Phenotype (%) (HEK-293T; [9]): 16%
- Population Mitotic Cells (%) (HEK-293T; [9]): 56%
- Population Normal (%) (HEK-293T; [9]): 95%
- Population Pyknosed Nuclei (%) (HEK-293T; [9]): 13%
- Population Tubulin-Different-Phenotype (%) (HEK-293T; [9]): 15%
- Total Cell Count (HEK-293T; [9]): 535
- Population Apoptotic (%) (HEK-293T; [10]): 14%
- Population Fragmented Nuclei (%) (HEK-293T; [10]): 13%
- Population Healthy Nuclei (%) (HEK-293T; [10]): 76%
- Population Hoechst High Intensity Objects (%) (HEK-293T; [10]): 3%
- Population Membrane Permeable-Phenotype (%) (HEK-293T; [10]): 13%
- Population Mitochondria Different-Phenotype (%) (HEK-293T; [10]): 5%
- Population Mitotic Cells (%) (HEK-293T; [10]): 85%
- Population Normal (%) (HEK-293T; [10]): 96%
- Population Pyknosed Nuclei (%) (HEK-293T; [10]): 9%
- Population Tubulin-Different-Phenotype (%) (HEK-293T; [10]): 20%
- Total Cell Count (HEK-293T; [10]): 437
- Population Apoptotic (%) (HEK-293T; [11]): 37%
- Population Fragmented Nuclei (%) (HEK-293T; [11]): 18%
- Population Healthy Nuclei (%) (HEK-293T; [11]): 69%
- Population Hoechst High Intensity Objects (%) (HEK-293T; [11]): 8%
- Population Membrane Permeable-Phenotype (%) (HEK-293T; [11]): 2%
- Population Mitochondria Different-Phenotype (%) (HEK-293T; [11]): 46%
- Population Mitotic Cells (%) (HEK-293T; [11]): 62%
- Population Normal (%) (HEK-293T; [11]): 91%
- Population Pyknosed Nuclei (%) (HEK-293T; [11]): 11%
- Population Tubulin-Different-Phenotype (%) (HEK-293T; [11]): 79%
- Total Cell Count (HEK-293T; [11]): 471
- Population Apoptotic (%) (HEK-293T; [12]): 27%
- Population Fragmented Nuclei (%) (HEK-293T; [12]): 14%
- Population Healthy Nuclei (%) (HEK-293T; [12]): 59%
- Population Hoechst High Intensity Objects (%) (HEK-293T; [12]): 4%
- Population Membrane Permeable-Phenotype (%) (HEK-293T; [12]): 13%
- Population Mitochondria Different-Phenotype (%) (HEK-293T; [12]): 24%
- Population Mitotic Cells (%) (HEK-293T; [12]): 72%
- Population Normal (%) (HEK-293T; [12]): 95%
- Population Pyknosed Nuclei (%) (HEK-293T; [12]): 25%
- Population Tubulin-Different-Phenotype (%) (HEK-293T; [12]): 74%
- Total Cell Count (HEK-293T; [12]): 253
